Measurements pooled from the literature.
Lines come from different studies, so protocols differ.
Target: Mitogen-activated protein kinase 6 (MAPK6, Homo sapiens, UniProt Q16659)

Structure (SMILES) | effect on | technique | concentration | remaining binding [%]
Cc1nc(C2CCN(C(=O)c3ccc(OC(F)(F)F)cc3N)CC2)c2ncc(N3CCN(C)CC3)cc2n1 | cell-free assay | competition with immobilised ligand | 1 µM | 100
C=CC(=O)N1CCC(C(=O)NCC(=O)N2CCN(c3nc(-c4cnc(N)nc4C(F)F)nc(N4CCOCC4)n3)CC2)CC1 | binding | competition with immobilised ligand | 1 µM | 96
CN(C)c1ncnc(-c2ccc3nc(Nc4cc(CN5CCN(C(=O)CC(F)(F)F)CC5)ccn4)[nH]c3c2)c1Cl | cell-free assay | competition with immobilised ligand | 1 µM | 100
Nc1ncc2c(n1)-c1c([nH]c3ccc(C#CC4CC4)cc13)CCCC2 | binding | competition with immobilised ligand | 1 µM | 100
O=C(Nc1c[nH]nc1C(=O)NC1CCNCC1)c1cc(F)cc(F)c1 | binding | competition with immobilised ligand | 1 µM | 89
C[C@@H](c1ccc(-n2cnc3c(N)ncnc32)cc1)N1CCc2nn(C)c(Cc3ccccc3)c2C1=O | binding | competition with immobilised ligand | 0.1 µM | 93
Cn1nc(C(=O)NCc2ccc(C(=O)O)cc2)cc1-c1ccc2[nH]ccc2c1 | cell-free assay | competition with immobilised ligand | 0.1 µM | 100
C[C@@H]1CCN(c2nccc(-c3cnn4ncccc34)n2)C1 | binding |  | 1 µM | 100
CNC(=O)[C@@H]1CC[C@@H](n2c(-c3ccc4cnccc4c3)nc3ccc(C(=O)NCc4cccc(C(N)=O)c4)cc32)C1 | binding | competition with immobilised ligand | 1 µM | 100
C[C@@]1(Cc2ccc(C#N)cc2)C(=O)N(c2cc(Cl)cc(Cl)c2)c2ncc(C(=O)NC3(c4nc(C5CCC5)no4)CC3)n21 | cell-free assay | competition with immobilised ligand | 1 µM | 100
c1cnn2ncc(-c3ccnc(N4CCC45COC5)n3)c2c1 | binding |  | 1 µM | 92
O=C(c1ccc(Nc2ncc(Cl)c(-c3cc4ccccc4s3)n2)cc1)N1CCC(N2CCCC2)CC1 | binding | competition with immobilised ligand | 1 µM | 0
F[C@@H]1CCN(c2nccc(-c3cnn4ncccc34)n2)C1 | binding |  | 1 µM | 74
CC(C)CC(=O)N1CCc2nc(-c3ccc(Br)cc3)nc(N(C)Cc3ccccc3)c2C1 | cell-free assay | competition with immobilised ligand | 0.1 µM | 100
N[C@H]1CCN(c2nccc(-c3cnn4ncccc34)n2)C1 | binding |  | 1 µM | 98
CN(C(=O)c1ccccc1)c1cc(N(C)c2ccc3c(c2)CCc2ccc(C(=O)NCCN4CCOCC4)cc2C3=O)ccc1F | cell-free assay | competition with immobilised ligand | 1 µM | 100
CN(C)c1nccc(-c2cnn3ncccc23)n1 | binding |  | 1 µM | 100
COc1cnc(Nc2cccc(S(N)(=O)=O)c2)nc1N1CCN(c2ccccc2)C(=O)C1 | binding | competition with immobilised ligand | 1 µM | 100
O=C(NCCCN1CCOCC1)c1ccc(Nc2ncc(Cl)c(-c3ccc(Cl)s3)n2)cc1 | binding | competition with immobilised ligand | 1 µM | 0.05
COc1ccnn2ncc(-c3ccnc(N(C)C)n3)c12 | binding |  | 1 µM | 85
O=C(NCCCN1CCOCC1)c1ccc(Nc2nccc(-c3cc4ccccc4s3)n2)cc1 | binding | competition with immobilised ligand | 1 µM | 48
CC1CCCN1c1nccc(-c2cnn3ncccc23)n1 (stereo not shown) | binding |  | 1 µM | 89
